{"source": "ChEMBL document CHEMBL2331476", "about": "“A novel semisynthetic flavonoid 7-O-galloyltaxifolin upregulates heme oxygenase-1 in RAW264.7 cells via MAPK/Nrf2 pathway” (J Med Chem, 2013)", "assay_type_in_all_cases": "cell-based", "key": {"[1]": {"biological_target": "T1, Nuclear factor erythroid 2-related factor 2 (Mus musculus) (UniProt Q60795)", "T1 sequence (whole entry)": "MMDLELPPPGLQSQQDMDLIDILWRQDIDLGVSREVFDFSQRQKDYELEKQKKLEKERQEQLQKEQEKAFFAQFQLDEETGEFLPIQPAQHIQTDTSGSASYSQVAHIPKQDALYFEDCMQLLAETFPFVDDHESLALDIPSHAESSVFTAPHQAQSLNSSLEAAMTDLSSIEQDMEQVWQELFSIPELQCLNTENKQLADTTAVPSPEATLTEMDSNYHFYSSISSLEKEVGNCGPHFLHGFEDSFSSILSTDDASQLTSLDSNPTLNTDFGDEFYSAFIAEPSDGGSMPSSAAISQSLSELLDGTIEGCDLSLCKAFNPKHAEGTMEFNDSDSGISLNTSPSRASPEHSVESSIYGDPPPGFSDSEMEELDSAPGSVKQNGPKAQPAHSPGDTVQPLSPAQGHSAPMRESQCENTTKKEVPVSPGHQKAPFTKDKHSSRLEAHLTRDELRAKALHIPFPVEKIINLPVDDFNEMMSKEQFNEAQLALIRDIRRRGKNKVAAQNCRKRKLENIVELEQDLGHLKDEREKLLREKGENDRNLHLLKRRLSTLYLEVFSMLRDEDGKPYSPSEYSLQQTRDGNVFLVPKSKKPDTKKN", "assay": "Activation of Nrf2 in mouse RAW264.7 cells assessed as induction of Hmox1 mRNA expression at 50 uM after 6 hrs by real-time PCR analysis in presence of SB203580", "outline": "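Pretreatment 30 min with 0.1% DMSO, 15 μM PD98059, 15 μM SB203580 or 30 μM SP600125, then 50 μM agent for 6 h in serum-free medium. Hmox1 mRNA by TaqMan qPCR normalized to Gapdh, given as percent of agent-induced expression; mean ± SD of three experiments.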"}, "[2]": {"biological_target": "T1, Nuclear factor erythroid 2-related factor 2 (Mus musculus)", "assay": "Activation of Nrf2 in mouse RAW264.7 cells assessed as upregulation of HO1 protein expression at 50 uM after 1 to 6 hr by Western blotting analysis", "details": "TDE = time-dependent effect", "outline": "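HO-1 protein in whole-cell lysates (20 μg/lane) of serum-starved RAW264.7 cells after 6 h at 10-50 μM or 50 μM for 1-6 h in serum-free medium, 0.1% DMSO control. Chemiluminescent Western blot; HO-1 densitometry normalized to actin, mean of three experiments.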"}, "[3]": {"biological_target": "T1, Nuclear factor erythroid 2-related factor 2 (Mus musculus)", "assay": "Activation of Nrf2 in mouse RAW264.7 cells assessed as upregulation of Hmox1 gene expression at 50 uM after 6 hrs by real-time PCR analysis relative to GAPDH mRNA expression", "outline": "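Serum-starved RAW264.7 cells were exposed for 6 h in serum-free medium against a 0.1% DMSO control. Total RNA (2 μg) was reverse-transcribed, then TaqMan qPCR run for Hmox1 and Gapdh over 40 cycles. Crossing points were taken by second-derivative maximum, and fold change calculated by the 2^−ΔΔCT method normalized to Gapdh. Mean ± SD of three experiments.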"}, "[4]": {"biological_target": "T1, Nuclear factor erythroid 2-related factor 2 (Mus musculus)", "assay": "Activation of Nrf2 in mouse RAW264.7 cells assessed as induction of Hmox1 mRNA expression at 50 uM after 6 hrs by real-time PCR analysis in presence of […] N-acetyl-L-cysteine"}, "[5]": {"biological_target": "Mitogen-activated protein kinase 1 and 3 (ERK2 and ERK1) (Mus musculus) (UniProt P63085+Q63844)", "sequence (P63085 whole entry, looked up)": "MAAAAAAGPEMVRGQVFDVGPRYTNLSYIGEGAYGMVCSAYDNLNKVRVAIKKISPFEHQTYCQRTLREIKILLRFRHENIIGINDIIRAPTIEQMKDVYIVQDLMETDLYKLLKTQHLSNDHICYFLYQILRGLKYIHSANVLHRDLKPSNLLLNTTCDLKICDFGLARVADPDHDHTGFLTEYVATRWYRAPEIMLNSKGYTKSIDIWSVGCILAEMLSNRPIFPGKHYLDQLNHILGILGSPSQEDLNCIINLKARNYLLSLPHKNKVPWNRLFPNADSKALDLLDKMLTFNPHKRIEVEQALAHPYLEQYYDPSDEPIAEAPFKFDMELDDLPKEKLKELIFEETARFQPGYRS", "sequence (Q63844 whole entry, looked up)": "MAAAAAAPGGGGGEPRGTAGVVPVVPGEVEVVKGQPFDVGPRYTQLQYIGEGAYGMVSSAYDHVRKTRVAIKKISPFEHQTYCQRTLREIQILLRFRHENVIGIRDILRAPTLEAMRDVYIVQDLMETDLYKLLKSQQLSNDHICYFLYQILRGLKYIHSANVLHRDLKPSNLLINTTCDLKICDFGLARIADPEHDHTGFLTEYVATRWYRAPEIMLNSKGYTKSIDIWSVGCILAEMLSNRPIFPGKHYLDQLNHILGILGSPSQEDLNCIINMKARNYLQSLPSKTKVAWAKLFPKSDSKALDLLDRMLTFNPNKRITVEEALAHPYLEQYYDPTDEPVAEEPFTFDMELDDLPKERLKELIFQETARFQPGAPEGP", "assay": "Activation of ERK1/2 in mouse RAW264.7 cells assessed as phosphorylation at 50 uM up to 3 hrs by Western blotting analysis", "outline": "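RAW264.7 cells (passage 5-25) seeded at 1 × 10⁵ cells/cm², serum-starved overnight, then exposed in serum-free medium for 30 min to 3 h; 0.1% DMSO vehicle; 75 ng/mL EGF for 30 min as positive control. Whole-cell lysates (20 μg/lane) on 10% SDS-PAGE, blotted for phospho-ERK1 (Thr202/Tyr204), phospho-ERK2 (Thr185/Tyr187) and total ERK1/2, chemiluminescent detection.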"}, "[6]": {"biological_target": "MAP kinase p38 (Homo sapiens) (UniProt O15264+Q15759+Q16539+P53778)", "assay": "Activation of p38MAPK in mouse RAW264.7 cells assessed as phosphorylation at Thr180/Tyr182 at 50 uM after 30 mins to 4 hrs by Western blotting analysis", "details": "TDE = time-dependent effect", "outline": "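p38 phosphorylation at Thr180/Tyr182 and total p38 probed in whole-cell lysates (35 μg/lane) of serum-starved RAW264.7 cells treated for 30 min to 4 h in serum-free medium. Positive controls were 5 μM anisomycin or 75 ng/mL EGF for 30 min. Chemiluminescent Western detection.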"}, "[7]": {"biological_target": "Mitogen-activated protein kinase 9/10 (Mus musculus) (UniProt Q9WTU6+Q61831)", "sequence (Q61831 whole entry, looked up)": "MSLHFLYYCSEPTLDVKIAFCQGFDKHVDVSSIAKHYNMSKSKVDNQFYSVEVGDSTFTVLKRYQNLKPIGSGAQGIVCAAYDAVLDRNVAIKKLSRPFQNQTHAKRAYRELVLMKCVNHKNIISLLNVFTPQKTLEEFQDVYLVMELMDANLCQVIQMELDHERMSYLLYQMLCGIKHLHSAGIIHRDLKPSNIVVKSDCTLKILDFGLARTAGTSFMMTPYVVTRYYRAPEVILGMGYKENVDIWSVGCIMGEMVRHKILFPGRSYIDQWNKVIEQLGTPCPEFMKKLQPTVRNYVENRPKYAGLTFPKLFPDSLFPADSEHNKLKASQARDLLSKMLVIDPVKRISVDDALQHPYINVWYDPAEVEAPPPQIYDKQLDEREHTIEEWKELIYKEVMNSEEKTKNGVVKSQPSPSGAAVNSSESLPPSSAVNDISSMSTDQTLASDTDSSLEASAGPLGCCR", "sequence (Q9WTU6 whole entry, looked up)": "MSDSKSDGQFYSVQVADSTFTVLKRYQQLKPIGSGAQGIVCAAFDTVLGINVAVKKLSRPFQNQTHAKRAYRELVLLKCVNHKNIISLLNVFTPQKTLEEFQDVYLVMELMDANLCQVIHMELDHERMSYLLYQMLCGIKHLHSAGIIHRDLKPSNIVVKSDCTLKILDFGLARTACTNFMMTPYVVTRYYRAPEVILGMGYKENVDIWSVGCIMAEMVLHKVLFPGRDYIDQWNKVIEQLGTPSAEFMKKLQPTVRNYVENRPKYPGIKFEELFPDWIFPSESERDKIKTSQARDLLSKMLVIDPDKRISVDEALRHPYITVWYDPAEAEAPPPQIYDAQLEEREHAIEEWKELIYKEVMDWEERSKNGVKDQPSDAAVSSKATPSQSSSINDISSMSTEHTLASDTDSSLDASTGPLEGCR", "assay": "Activation of JNK2/3 in mouse RAW264.7 cells assessed as phosphorylation at 50 uM after 30 mins to 4 hrs by Western blotting analysis", "details": "TDE = time-dependent effect", "outline": "(§1)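 Serum-starved RAW264.7 cells exposed in serum-free medium for 30 min to 4 h; 5 μM anisomycin for 30 min as positive control. Whole-cell lysates (30 μg/lane) blotted for JNKs dually phosphorylated at Thr183/Tyr185 and total JNKs, chemiluminescent detection.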"}, "[8]": {"biological_target": "T1, Nuclear factor erythroid 2-related factor 2 (Mus musculus)", "assay": "Activation of Nrf2 in mouse RAW264.7 cells assessed as reduction of KEAP1 protein level at 50 uM after 1 to 6 hr by Western blotting analysis", "details": "TDE = time-dependent effect", "outline": "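Whole-cell lysates (20 μg/lane) from serum-starved RAW264.7 cells given 10-50 μM for 6 h or 50 μM for 1-6 h in serum-free medium, 0.1% DMSO vehicle. Keap1 and actin detected by chemiluminescent Western blot; Keap1 band intensity normalized to actin, mean of three experiments.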"}, "[9]": {"biological_target": "Mitogen-activated protein kinase 8 (Mus musculus) (UniProt Q91Y86)", "sequence (Q91Y86 whole entry)": "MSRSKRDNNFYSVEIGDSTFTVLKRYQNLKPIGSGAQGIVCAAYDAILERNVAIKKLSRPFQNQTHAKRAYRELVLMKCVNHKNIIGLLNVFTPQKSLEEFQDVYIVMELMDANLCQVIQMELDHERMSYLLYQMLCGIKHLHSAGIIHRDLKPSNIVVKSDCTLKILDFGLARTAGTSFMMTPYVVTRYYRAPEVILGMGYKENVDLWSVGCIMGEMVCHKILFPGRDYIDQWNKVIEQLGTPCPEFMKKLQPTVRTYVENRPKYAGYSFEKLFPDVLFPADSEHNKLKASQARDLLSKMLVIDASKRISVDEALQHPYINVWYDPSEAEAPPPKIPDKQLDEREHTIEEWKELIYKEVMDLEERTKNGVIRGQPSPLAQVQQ", "assay": "Activation of JNK1 in mouse RAW264.7 cells assessed as phosphorylation at Thr183/Tyr185 at 50 uM after 30 mins by Western blotting analysis", "outline": "as §1"}, "[10]": {"biological_target": "T1, Nuclear factor erythroid 2-related factor 2 (Mus musculus)", "assay": "Activation of Nrf2 in mouse RAW264.7 cells assessed as nuclear accumulation at 50 uM after 1 hr by Western blotting analysis", "outline": "(§2)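 Serum-starved RAW264.7 cells treated 30 min to 3 h (10-50 μM for 3 h, or 50 μM time course); 0.1% DMSO control, 50 μM quercetin positive control. Cytosolic fraction from hypotonic HEPES pH 7.9 buffer with 0.1% NP-40; nuclear fraction by 420 mM NaCl extraction. 30 μg/lane blotted for Nrf2 and actin; Nrf2/actin densitometry, mean of three experiments.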"}, "[11]": {"biological_target": "T1, Nuclear factor erythroid 2-related factor 2 (Mus musculus)", "assay": "Activation of Nrf2 in mouse RAW264.7 cells assessed as cytosolic accumulation at 25 uM after 3 hrs by Western blotting analysis", "outline": "as §2"}}, "note": "Activity calls are given as the source filed them. The rule behind the calls is not given here.", "data": [{"smiles": "O=C(Oc1cc(O)c2c(c1)O[C@H](c1ccc(O)c(O)c1)[C@@H](O)C2=O)c1cc(O)c(O)c(O)c1", "values": [{"measurement": "Activity", "setting": "[1]", "result": "inactive"}, {"measurement": "Activity", "setting": "[2]", "result": "tde"}, {"measurement": "fold change (FC)", "setting": "[3]", "result": 13.4}, {"measurement": "Activity", "setting": "[4]", "result": "inactive"}, {"measurement": "Activity", "setting": "[5]", "result": "inactive"}, {"measurement": "Activity", "setting": "[6]", "result": "tde"}, {"measurement": "Activity", "setting": "[7]", "result": "tde"}, {"measurement": "Activity", "setting": "[8]", "result": "tde"}, {"measurement": "Activity", "setting": "[9]", "result": "Active"}, {"measurement": "Activity", "setting": "[10]", "result": "Active"}, {"measurement": "Activity", "setting": "[11]", "result": "Active"}]}]}
